12 molecules from ChEMBL document CHEMBL1126298, “New triazine derivatives as potent modulators of multidrug resistance” (1992) can be followed below.

In general, T/C refers to the result in the treated group divided by that in the control group, in per cent.

Structures are written as SMILES.

The test system of assay [1] is KB. The assay can be described thus: Percent of cell viability remaining after incubating the cells with the modulator alone. The class given is functional, Homo sapiens. Set-up: concentration or dose not given beside the values. Summed up:
(§1)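 Cells were grown with modulator alone for 4 days under the same conditions as the chemosensitivity assay, and read by MTT. Viability = (absorbance with modulator/absorbance of control cells) × 100. "tox" marks viability below 25%.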

Assay [2] concerns KB. The experiment in a line: Increase in adriamycin uptake in modulator-treated cells relative to untreated KB-A1 cells at a concentration of 5 uM. It counts as functional, Homo sapiens. Summed up: (§2)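 DC-3F/AD or KB-A1 cells (5 × 10⁶/mL) were incubated at 37 °C for 5 h with 50 μM adriamycin plus modulator (2.5–10 μM range). ADR fluorescence of 10 000 cells was read by flow cytometry at 4 °C with 488 nm argon-laser excitation. The value is the increase in mean fluorescence of treated cells over untreated cells.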

Assay [3] relates to DC3F/AD. The experiment in a line: Percent of cell viability remaining after incubating the cells with the modulator alone a concentration of 5 uM. The class given is functional, Cricetulus griseus. Summed up: as §1
The test system of assay [4] is DC3F/AD. The experiment in a line: (§3) Increase in adriamycin uptake in modulator-treated cells relative to untreated cells at a concentration of 5 uM. It counts as functional, Cricetulus griseus. In short, it runs like this:
as §2

Assay [5] relates to DC3F/AD. The experiment in a line: In vitro activity in DC-3F/AD cell line Ratio of IC50(actinomycin D alone) / IC50(actinomycin D + modulator) at a concentration of 10 uM.
Assay [6] has as its system KB. The experiment in a line: Compound was evaluated for the in vitro activity in KB-A1 cell line. Activity expressed as fold reversion (Ratio of IC50(adriamycin alone) / IC50(adriamycin + modulator) at a concentration of 5 uM. It counts as functional, Homo sapiens. Summed up:
(§4)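 Human epidermoid KB-A1 cells (Pgp-overexpressing) were grown in RPMI 1640 with 10% FCS and 10 mM HEPES (pH 7.4). They were exposed for 4 days to adriamycin (nine graded concentrations, in triplicate) with or without 5 μM modulator. IC50 was read by the MTT assay. Fold reversion = IC50(ADR alone)/IC50(ADR + modulator).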

Assay [7] has as its system Cricetinae gen. sp. The experiment in a line: (§5) Percent of cell viability remaining after incubating the cells with the modulator alone at a concentration of 10 uM. The class given is functional, Cricetulus griseus. Summed up:
as §1

Assay [8] has as its system DC3F/AD. The assay can be described thus: Increase in adriamycin uptake in modulator-treated cells relative to untreated cells at a concentration of 10 uM. It counts as functional, Cricetulus griseus. In short, it runs like this: as §2
Assay [9] relates to DC3F/AD. The experiment in a line: In vitro activity in DC-3F/AD cell line(Ratio of IC50(actinomycin D alone) / IC50(actinomycin D + modulator) at a concentration of 5 uM.
The test system of assay [10] is KB. The experiment in a line: In vitro activity in KB-A1 cell line activity expressed as fold reversion (Ratio of IC50(adriamycin alone) / IC50(adriamycin + modulator) at a concentration of 5 uM. It counts as functional, Homo sapiens. In short, it runs like this:
as §4

Assay [11] deals with P388. The assay can be described thus: Antitumor activity of vincristine against P388 leukemia cell line in mice at a dose of 50 mg/kg. The class given is functional, Mus musculus.
Assay [12] relates to DC3F/AD. Described as §5. The class given is functional, Cricetulus griseus. Summed up:
as §1

Assay [13] deals with P388. The assay can be described thus: Antitumor activity of vincristine against P388 leukemia cell line in mice at a dose of 100 mg/kg. It counts as functional, Mus musculus.
In assay [14] the test system is KB. The experiment in a line: Compound was evaluated for the in vitro activity in KB-A1 cell line)Activity expressed as fold reversion (Ratio of IC50(adriamycin alone) / IC50(adriamycin + modulator) at a concentration of 5 uM. The class given is functional, Homo sapiens. Summed up: as §4
For assay [15], the system named is DC3F/AD. The assay can be described thus: Percent of cell viability remaining after incubating with a 10 uM concentration. It counts as functional, Cricetulus griseus. Summed up:
as §1

For assay [16], the system named is Cricetinae gen. sp. The assay can be described thus: Compound was evaluated for in vitro activity in DC-3F/AD cell line(Ratio of IC50(actinomycin D alone) / IC50(actinomycin D + modulator) at a concentration of 5 uM.
In assay [17] the test system is DC3F/AD. The assay can be described thus: Percent of cell viability remaining after incubating the cells with the modulator alone at a concentration of 5 uM. The class given is functional, Cricetulus griseus. In short, it runs like this:
as §1

Assay [18] deals with DC3F/AD. The assay can be described thus: Compound was evaluated for in vitro activity in DC-3F/AD cell line (Ratio of IC50(actinomycin D alone) / IC50(actinomycin D + modulator) at a concentration of 5 uM.
The subject of assay [19] is P388. The assay can be described thus: Antitumor activity of vincristine against P388 leukemia cell line in mice at a dose of 100 mg/kg. The class given is functional, Mus musculus.
Assay [20] deals with P388. The experiment in a line: Antitumor activity of vincristine against P388 leukemia cell line in mice at a dose of 50 mg/kg. The class given is functional, Mus musculus.
Assay [21] deals with KB. The assay is described as §3. The class given is functional, Homo sapiens. In short, it runs like this:
as §2

In assay [22] the test system is P388/VCR. The experiment in a line: Antitumor activity of vincristine against P388/VCR leukemia in mice at a dose of 100 mg/kg. The class given is functional, Mus musculus.
In assay [23] the test system is P388/VCR. The assay can be described thus: Antitumor activity of vincristine against P388/VCR leukemia in mice at a dose of 50 mg/kg. It counts as functional, Mus musculus.
In assay [24] the test system is P388/VCR. The experiment in a line: Antitumor activity of vincristine against P388/VCR leukemia in mice at a dose of 50 mg/kg. The class given is functional, Mus musculus.
The subject of assay [25] is P388/VCR. The assay can be described thus: Antitumor activity of vincristine against P388/VCR leukemia in mice at a dose of 100 mg/kg. It counts as functional, Mus musculus.

Regarding `C=CCNc1nc(NCC=C)nc(N2CCN(CC3c4ccccc4CCc4ccccc43)CC2)n1`, the values for the Viability in assay [1], in assay [3] and in assay [7] were 121%, 84% and 70%, respectively. The values for the Increase in assay [2], in [4] and in assay [8] were 29.7, 17.6 and 24.5, respectively. Further, the figures for the Fold reversion in assay [5], in assay [6] and in assay [9] were 1832, 63 and 464, respectively.

As for `C=CCNc1nc(NCC=C)nc(N2CCC(NCC3c4ccccc4N(C)S(=O)(=O)c4cc(Cl)ccc43)CC2)n1` (stereo unspecified), the Viability in assay [1] was found to be 92%; in assay [3], 91%. Besides, the Fold reversion in assay [10] came out at 147; in assay [5], 9570; in assay [9] it was 2804. Moreover, the figures for the T/C in assay [11] and in assay [13] were 177% and 173%, respectively. In addition, the Increase in assay [2] worked out at 39.8; in assay [4] it was 22.8; in assay [8] it was 24.1. In assay [12], this molecule displayed an Of viability of 77%.

Turning to `C=CCNc1nc(Cl)nc(N2CCC(NCC3c4ccccc4CCc4ccccc43)CC2)n1`, the Fold reversion in [14] is on record as 236; in assay [5], 2205; in assay [9], 850. Further, the Viability was found to be 96% in [15], 63% in assay [1] and 96% in assay [3]. Besides, the Increase in assay [2] worked out at 33.8; in [4] it was 21.6; in assay [8], 27.5.

For `C=CCNc1nc(NCC)nc(N2CCC(NCC3c4ccccc4COc4ccccc43)CC2)n1` (stereo unspecified), the Viability was 86% in assay [15], 101% in [1] and 76% in assay [3]. Besides, the Fold reversion is 229 in [10], 1327 in assay [16] and 2630 in [5]. Further, the T/C was found to be 196% in assay [11] and 180% in assay [13]. Moreover, the Increase in assay [2] came out at 38.8; in assay [4] it was 18; in [8] it was 21.8.

Consider `C=CCNc1nc(NCC=C)nc(N2CCN(C(c3ccc(F)cc3)c3ccc(F)cc3)CC2)n1.CS(=O)(=O)O`, for which the Viability is given as 63% in assay [15] and 65% in assay [17]. The results for the Increase in [4] and in assay [8] were 7.3 and 17.9, respectively. The Fold reversion in [5] came out at 235; in [9], 112.

Consider `COc1ccc(CCN(C)CCCC(C#N)(c2ccc(OC)c(OC)c2)C(C)C)cc1OC` (stereo unspecified), for which the results for the Viability in assay [15], in assay [1] and in assay [3] were 39%, 75% and 43%, respectively. Moreover, the Increase is reported as 13.4 in assay [2], 2.6 in assay [4] and 7.5 in assay [8]. The Fold reversion in assay [5] is 34; in [18], 3; in [6], 26.

As to `C=CCNc1nc(NCC=C)nc(N2CCC(NCC3c4ccccc4COc4ccccc43)CC2)n1` (stereo unspecified), the Viability in [15] is 78%; in assay [1] it was 106%; in [3] it was 82%. The figures for the T/C in [19] and in assay [20] were 191% and 196%, respectively. Further, the Increase amounted to 53.7 in assay [2], 25.5 in assay [4] and 25.3 in assay [8]. Also, the Fold reversion in [5] is 5344; in [6], 274; in assay [9], 1932.

On to `C=CCNc1nc(NCCC)nc(N2CCC(NCC3c4ccccc4CCc4ccccc43)CC2)n1`, for which the Viability in assay [15] was 42%; in assay [1] it was 55%; in assay [3], 85%. The values for the Fold reversion in assay [10], in assay [5] and in [9] were 221, 4455 and 2753, respectively. Also, the Increase in [21] came to 51.3; in assay [4], 27.3; in assay [8], 24.9. For the same molecule, the T/C was determined as 179% in [11] and 176% in assay [13].

In the case of `C=CCNc1nc(NCC=C)nc(N2CCC(NC(c3ccccc3)c3ccccc3)CC2)n1`, the figures for the Viability in [15] and in assay [17] were 61% and 75%, respectively. Besides, the Increase in assay [4] was 25.9; in assay [8], 40. In addition, the Fold reversion is reported as 1828 in [5] and 905 in assay [9].

Regarding `C=CCNc1nc(NCCC)nc(N2CCC(NCC(c3ccccc3)c3ccccc3)CC2)n1`, the Viability in assay [15] was 66%; in [1], 93%; in [3], 77%. Besides, the Fold reversion is recorded as 236 in [10], 2356 in assay [5] and 965 in [9]. For the same molecule, the T/C in [11] amounted to 176%; in assay [22], 163%; in [13], 177%; in assay [23], 167%. Also, the Increase came out at 51.5 in assay [2], 26 in [4] and 34.2 in assay [8].

Consider `C=CCNc1nc(NC)nc(N2CCC(NCC3c4ccccc4COc4ccccc43)CC2)n1` (stereo unspecified), for which the results for the Viability in assay [15], in assay [1] and in assay [3] were 75%, 107% and 54%, respectively. The values for the Fold reversion in [10], in assay [5] and in [9] were 183, 2203 and 600, respectively. Besides, the T/C in assay [11] was 181%; in assay [13], 163%; in assay [23], 170%. In addition, the Increase in assay [2] was found to be 35; in assay [4], 16.8; in assay [8], 21.5.

On to `C=CCNc1nc(NCC=C)nc(N2CCC(NCC(c3ccc(F)cc3)c3ccc(F)cc3)CC2)n1`, for which the values for the Viability in assay [15], in assay [1] and in assay [3] were 62%, 75% and 78%, respectively. In addition, the Fold reversion in [10] is 168; in assay [5], 2564; in assay [18], 918. Moreover, the Increase in [2] worked out at 56.5; in assay [4], 26.1; in assay [8], 35.6. The T/C in [20] was found to be 168%; in assay [24], 176%; in [25] it was 185%; in [13], 157%.
